Only some compounds are listed: those with a hit (about 2.7% of all), similar ones and a draw of the others.
PAFAH2 FP inh – PAFAH2 enzyme inhibitors, primary screen, biochemical, fluorescence polarization, human | hit rate 0.99% among 340,000 | inhibition, % at 3.39 µM | recombinant PAFAH2, FP-rhodamine activity probe;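 active = inhibition above the mean over all tested compounds plus 3 SD, cut at about 30% in these data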;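 also: inhibitors block probe labeling of enzyme so polarization drops; 0% = enzyme with DMSO and 100% = wells lacking PAFAH2 protein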
ARFGAP1 inh – inhibitors of rat ARFGAP1 GAP activity, primary screen, biochemical, fluorescence polarization, GDP tracer | ADP-ribosylation factor GTPase-activating protein 1 (Rattus norvegicus), Q62848 | Arfgap1-stimulated ARF1 GTP hydrolysis, GDP FP detection | inhibition, % at 16.5 µM | hit rate 0.26% among 360,000 | AID 651572, 2012;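 active = inhibition above a per-plate limit, mean inhibition of low control wells plus 3 SD, cut at about 25% in these data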;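 also: 0% = DMSO wells with enzyme and 100% = wells lacking Arfgap1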
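System: truncated rat Arfgap1 GAP domain / Medium: HEPES-based buffer, pH 7.5 / Also added: N-terminally truncated human ARF1-GTP substrate / Incubation: enzyme reaction 120 min at 25 °C after 20 min preincubation / Measured by: FP of antibody-bound GDP Alexa 633 tracer, ex 620/em 688 nm / Replicates: singlicate, each compound tested once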
ASAP1 GAP inh – inhibitors of human ASAP1 ArfGAP activity, primary screen, biochemical, fluorescence polarization. inhibition, % at 16.5 µM. ASAP1-stimulated ARF1 GTP hydrolysis, GDP FP detection. AID 624377, 2012. hit rate 0.19% among 360,000. Arf-GAP with SH3 domain, ANK repeat and PH domain-containing protein 1 (Homo sapiens), …; in the data active = inhibition above about 25%;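 also: 0% = vehicle with enzyme and substrate and 100% = no enzyme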
PAFAH1B2 inh – PAFAH1B2 enzyme inhibitors, primary screen, biochemical, fluorescence polarization, human | Platelet-activating factor acetylhydrolase IB subunit alpha2 (Homo sapiens), P68402 | recombinant PAFAH1B2, FP-rhodamine activity probe | inhibition, % at 3.39 µM | hit rate 1.2% among 340,000 | AID 492953, 2010;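 active = inhibition above the mean of all tested compounds plus 3 SD, cut at about 24% in these data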;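 also: 0% = enzyme with DMSO and 100% = wells lacking PAFAH1B2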
PAFAH1B3 FP inh – PAFAH1B3 enzyme inhibitors, primary screen, biochemical, fluorescence polarization, human | Platelet-activating factor acetylhydrolase IB subunit alpha1 (Homo sapiens), Q15102 | recombinant PAFAH1B3, FP-rhodamine probe | inhibition, % at 3.39 µM | hit rate 0.28% among 340,000 | AID 492972, 2010;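 active = inhibition above the screen-wide average of all tested compounds plus 3 SD, cut at about 25% in these data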;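 also: 0% = enzyme with DMSO only and 100% = wells lacking PAFAH1B3 protein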
Target sequence (Q15102 whole entry, looked up): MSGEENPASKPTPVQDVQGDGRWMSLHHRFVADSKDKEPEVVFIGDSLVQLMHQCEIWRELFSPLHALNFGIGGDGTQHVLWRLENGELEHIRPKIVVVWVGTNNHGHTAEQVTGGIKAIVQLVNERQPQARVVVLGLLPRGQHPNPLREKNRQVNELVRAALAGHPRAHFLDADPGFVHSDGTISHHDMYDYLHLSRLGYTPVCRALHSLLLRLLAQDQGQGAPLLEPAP
pPAFAH FP inh – pPAFAH enzyme inhibitors, primary screen, biochemical, fluorescence polarization, human. Platelet-activating factor acetylhydrolase (Homo sapiens), Q13093. recombinant pPAFAH, FP-rhodamine probe fluorescence polarization. inhibition, % at 3.39 µM. hit rate 1.5% among 330,000. AID 463082, 2010;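 active = inhibition above the mean inhibition across the screen plus 3 SD, cut at about 25% in these data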;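 also: inhibitors block binding of the rhodamine activity-based probe so polarization drops; 0% = enzyme with DMSO and 100% = wells lacking pPAFAH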
Target sequence (Q13093 whole entry, looked up): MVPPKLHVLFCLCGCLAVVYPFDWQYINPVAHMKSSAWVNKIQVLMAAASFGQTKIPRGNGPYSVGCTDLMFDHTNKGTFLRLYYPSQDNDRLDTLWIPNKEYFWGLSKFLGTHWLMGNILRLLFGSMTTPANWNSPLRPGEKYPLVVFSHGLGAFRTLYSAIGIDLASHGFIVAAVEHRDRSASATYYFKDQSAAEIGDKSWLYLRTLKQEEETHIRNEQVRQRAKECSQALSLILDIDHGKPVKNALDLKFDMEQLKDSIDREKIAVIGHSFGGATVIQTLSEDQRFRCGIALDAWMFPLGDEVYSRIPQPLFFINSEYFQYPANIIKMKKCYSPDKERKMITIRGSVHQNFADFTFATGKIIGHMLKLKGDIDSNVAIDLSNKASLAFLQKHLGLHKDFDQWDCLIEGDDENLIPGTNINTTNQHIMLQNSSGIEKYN
* marks the source's active call; other numbers are inactive results; . = no result given.

SMILES | PAFAH2 FP inh | ARFGAP1 inh | ASAP1 GAP inh | PAFAH1B2 inh | PAFAH1B3 FP inh | pPAFAH FP inh
O=C(NC1CCCCC1)c1sc(=S)n2c1[nH]c(=O)c1ccccc12 | 56* | 2 | -4 | 42* | 32* | 32*
CC1(C)CC(=O)C=C(c2ccccc2F)C1=O | . | -4 | -3 | . | . | .
O=C(CCN1C(=O)/C(=C/c2ccccc2Cl)SC1=S)NC1=NCCS1 | 5 | 1 | 5 | 34* | -4 | 6
OCCCn1c(CCNc2nc(-c3ccc(Cl)cc3)cs2)nc2cc(C(F)(F)F)ccc21 | 6 | 6 | 1 | 27* | 5 | 7
Cc1ccc(S(=O)(=O)NCCc2cc3ccc(C)cc3[nH]c2=O)cc1 | -14 | -4 | 7 | 27* | -1 | 7
CCOc1ccc(S(=O)(=O)Nc2cc(Sc3ncn[nH]3)c3oc(=O)sc3c2)cc1 | . | . | . | . | . | 33*
Cc1ccccc1CSc1ncnc2ccccc12 | -2 | 14 | 9 | 4 | 6 | 32*
COc1cccc(-c2coc3c(C)c4oc(=O)c(CC(=O)O)c(C)c4cc23)c1 | 4 | -3 | -14 | 4 | 11 | 2
C#CCNC(=O)C[C@H]1C[C@@]2(C(=O)OC)C(=C[C@H](COCc3ccccc3)O[C@@H]2C)N(Cc2ccc3c(c2)OCO3)C1=O | . | 5 | 0 | . | . | .
O=C(OCCc1ccccc1)c1cc(O)c(O)c(O)c1 | 17 | -9 | 4 | 55* | 12 | 15
CC(C(=O)Nc1sc2c(c1C(=O)NCC1CCCO1)CCC2)N1C(=O)c2ccccc2C1=O (stereo not given) | -5 | -7 | -4 | 0 | 3 | -2
Cc1cc(Nc2ccc(OC(F)F)cc2)cc(=O)n1-c1ccc(OC(F)F)cc1 | . | 4 | 2 | . | . | .
O=S(=O)(NCc1ccccc1)c1ccc(Br)s1 | -4 | 11 | -7 | 17 | -4 | .
O=C1NC(=O)C2(COC(c3ccncc3)OC2)S1 (stereo not given) | 5 | -5 | -17 | 6 | 9 | 5
COc1cc(/C=C/C(=O)OCC(=O)N2CCCCCC2)cc(OC)c1OC | . | 4 | 8 | . | . | .
CCCc1nc2c(C)cc(Br)cn2c1Cc1ccccc1OC | . | 2 | 0 | . | . | .
Nc1[nH]c(C(=O)c2ccccc2)c(-c2ccccc2Br)c1C(=O)c1cccs1 | . | -17 | -3 | . | . | .
CCN(CC)c1ccc(/C=C(\C#N)C(=O)c2ccc(Br)cc2)cc1 | 81* | 4 | 2 | 55* | 41* | -4
CCCC(C)NC(=O)COC(=O)c1ccc2c(c1)C(=O)N(Cc1ccco1)C2=O (stereo not given) | -10 | 3 | -8 | 3 | 6 | 25*
O=C(O)c1ccc(S(=O)(=O)/N=C2\C=C(Nc3ccccc3F)C(=O)c3ccccc32)cc1 | 72* | -9 | -2 | 58* | 61* | 19
Cc1ccc([C@@H]2CC=C(C(=O)O)CN2S(=O)(=O)c2ccc(C)cc2)cc1 | -3 | 6 | 12 | 29* | 14 | 5
CC(C)(C)c1ccc(-c2n[nH]c(=S)n2Cc2ccccc2)cc1 | 4 | -3 | 8 | 14 | 2 | 7
C=CC[C@H](CC(=O)N(CCO)Cc1ccccc1)C(=O)N[C@H](COC(=O)[C@@H](CC=C)Cc1ccc(F)cc1)Cc1ccccc1 | -1 | 9 | -3 | 57* | 3 | 4
C[C@H](CO)N1C[C@H](C)[C@H](CN(C)S(=O)(=O)c2cccs2)Oc2ncc(Br)cc2C1=O | . | -7 | 6 | . | . | .
Cc1ccc(NC(=O)Cc2nc(COC(=O)c3c(F)cccc3Cl)cs2)cc1 | 20 | -2 | 3 | 1 | 8 | 19
SMILES | PAFAH2 FP inh | ARFGAP1 inh | ASAP1 GAP inh | PAFAH1B2 inh | PAFAH1B3 FP inh | pPAFAH FP inh
Cc1ccc(C2C(C#N)=C(N)SC(N)=C2C#N)o1 | . | . | . | . | . | 29*
COC(=O)C1=C(C(=O)OC)[C@@H]2N(C)c3ccccc3[C@@]23C[C@@H](C(=O)OC)N(C(=O)c2cc(C)oc2C)C3=N1 | 6 | . | . | 5 | 10 | 4
Cc1cc(C(=O)NN=C2CC(=O)CC(C)(C)C2)c(C)o1 | -5 | 0 | -2 | 7 | 0 | 0
COC(=O)C1=C(C)N(Cc2ccc(F)cc2)C(=S)NC1c1cccc(OC)c1 (stereo not given) | . | 5 | 10 | . | . | .
CC1CCN(S(=O)(=O)c2ccc(N/N=C(/C#N)C(N)=O)cc2)CC1 | 8 | -4 | -8 | 40* | 3 | 3
O=C(NC1CC1)C1Nc2ccc(OC(F)(F)F)cc2C2C=CCC12 (stereo not given) | 3 | -4 | 12 | 1 | 1 | 6
O=C(COc1ccc(Br)cc1)NC(=S)Nc1ccccc1N1CCOCC1 | -10 | -1 | -5 | 26* | 9 | 2
COc1cccc(Nc2nc(-c3sc(NC(=O)CC(C)C)nc3C)cs2)c1 | -3 | 15 | 2 | 3 | 0 | 18
CCCCn1c(N)c(N(CC(C)C)C(=O)c2ccc(S(=O)(=O)N3CCC(C)CC3)cc2)c(=O)[nH]c1=O | -1 | -4 | -5 | 1 | 2 | 32*
Cc1c(Cl)cccc1NC(=O)CSCc1cc(=O)[nH][nH]1 | -2 | -3 | 8 | 2 | 1 | 25*
O=C(COC(=O)CCC1CCCC1)NCc1ccc(Cl)cc1 | 12 | -2 | -3 | 4 | 1 | 30*
CCc1cc(C(=O)N=Nc2c(O)[nH]c3ccc([N+](=O)[O-])cc23)c2ccccc2n1 | 1 | -4 | 6 | -2 | 8 | 33*
CCN(CC)CCn1c(=S)[nH]c2ccc(Br)cc2c1=O | -1 | 8 | 13 | 0 | 5 | 2
CCOC(=O)C1=C(COC(=O)Cc2ccc(Cl)cc2)NC(=O)NC1C (stereo not given) | 10 | 8 | -19 | 18 | 7 | 7
Cc1cccc(N2CC34C=CC(O3)C(C(=O)O)C4C2=O)c1 (stereo not given) | 1 | 3 | -2 | 1 | 1 | 0
C[C@@H]1CN([C@@H](C)CO)C(=O)CCCn2cc(nn2)CO[C@H]1CN(C)C(=O)Nc1ccc(F)cc1 | . | 0 | 2 | . | . | .
Cn1c(SCC(=O)c2ccc(-c3ccccc3)cc2)nnc1-c1ccco1 | 5 | 8 | 7 | 4 | 3 | 30*
C=CCNc1cccc2c1S(=O)(=O)N[C@@H](CC(C)C)CO2 | . | 3 | 0 | . | . | .
Cc1ccc(SCCc2ccc(C)nc2)cc1 | 2 | -3 | -6 | 28* | 12 | 0
